Experimental data from different studies.
Target: Fibroblast growth factor receptor 4 (FGFR4, Homo sapiens, UniProt P22455)

CN(C)c1nccc(-c2cnn3ncccc23)n1 — remaining binding (binding; 1 µM): 100%
CN([C@@H]1CCc2c(CC(=O)O)c3cc(S(C)(=O)=O)ccc3n2C1)S(=O)(=O)c1ccc(F)cc1 — remaining binding (cell-free assay, competition with immobilised ligand; 1 µM): 99%
COc1ccnn2ncc(-c3ccnc(N(C)C)n3)c12 — remaining binding (binding; 1 µM): 100%
O=C(c1ccc(Nc2ncc(Cl)c(-c3cc4ccccc4s3)n2)cc1)N1CCC(N2CCCC2)CC1 — remaining binding (binding, competition with immobilised ligand; 1 µM): 77%
Cc1c(C(=O)O)cc(-c2ccc(C3CCNCC3)cc2)c2ccc(-c3ccc(C(F)(F)F)cc3)cc12 — remaining binding (cell-free assay, competition with immobilised ligand; 1 µM): 100%
Cc1cnc(Nc2ccc(C(=O)N3CCC(N4CCCC4)CC3)cc2)nc1-c1cc2ccccc2s1 — remaining binding (binding, competition with immobilised ligand; 1 µM): 76%
O=C(Nc1ccc(Oc2ccc(F)cc2)cc1)N1CCc2ncccc2[C@H]1c1ccc(F)cc1 — remaining binding (cell-free assay, competition with immobilised ligand; 1 µM): 95%
O=C(NCCCN1CCOCC1)c1ccc(Nc2ncc(Cl)c(-c3ccc(Cl)s3)n2)cc1 — remaining binding (binding, competition with immobilised ligand; 1 µM): 89%
CCN1CCN(Cc2ccc(C(=O)Nc3ccc(C)c(Oc4ccc5c(c4)CC(=O)N5)c3)cc2C(F)(F)F)CC1 — remaining binding (binding, competition with immobilised ligand; 1 µM): 100%
C=CC(=O)N1CCC(C(=O)NCC(=O)N2CCN(c3nc(-c4cnc(N)nc4C(F)F)nc(N4CCOCC4)n3)CC2)CC1 — remaining binding (binding, competition with immobilised ligand; 1 µM): 100%
CN(CCCC(F)(F)F)c1nccc(-c2cnn3ncccc23)n1 — remaining binding (binding; 1 µM): 96%
C[C@@H]1CN(c2cc(-c3nn(C)c4ccc(OC5(C)CC5)cc34)ncn2)C[C@H](C)O1 — remaining binding (cell-free assay, competition with immobilised ligand; 1 µM): 100%
FC(F)(F)Oc1cccc(-c2cnc3ccc(-c4ccncc4)nn23)c1 — remaining binding (cell-free assay, competition with immobilised ligand; 5 µM): 98%
COc1cnc(Nc2cccc(S(N)(=O)=O)c2)nc1N1CCN(c2ccccc2)C(=O)C1 — remaining binding (binding, competition with immobilised ligand; 1 µM): 100%
Nc1ncc2c(n1)-c1c([nH]c3ccc(C#CC4CC4)cc13)CCCC2 — remaining binding (binding, competition with immobilised ligand; 1 µM): 98%
O=C(Nc1c[nH]nc1C(=O)NC1CCNCC1)c1cc(F)cc(F)c1 — remaining binding (binding, competition with immobilised ligand; 1 µM): 100%
N[C@@H]1CCN(c2nccc(-c3cnn4ncccc34)n2)C1 — remaining binding (binding; 1 µM): 96%
CN(C(=O)c1ccccc1)c1cc(N(C)c2ccc3c(c2)CCc2ccc(C(=O)NCCN4CCOCC4)cc2C3=O)ccc1F — remaining binding (cell-free assay, competition with immobilised ligand; 1 µM): 100%
C[C@@H]1CCN(c2nccc(-c3cnn4ncccc34)n2)C1 — remaining binding (binding; 1 µM): 100%
CCOCCn1cc(C(=O)Nc2ccc(-n3nc(-c4cccnc4)cc3C(F)(F)F)cn2)ccc1=O — remaining binding (cell-free assay, competition with immobilised ligand; 1 µM): 100%
CN(c1nccc(-c2cnn3ncccc23)n1)C1CC1 — remaining binding (binding; 1 µM): 99%
CS(=O)(=O)c1cc(C2(NC(=O)c3cncc4c3cnn4-c3ccc(F)cc3)CC2)ccn1 — remaining binding (cell-free assay, competition with immobilised ligand; 1 µM): 74%
